Assays:
In vitro drug release = type: physicochemical; settings: PBS (pH 7.4), 24 hours, 37°C
In short: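 Dialysis bags holding 2 mL of free suspension or liposomes with equal drug content. Immersed in 60 mL PBS pH 7.4, SGF or SIF, each with 0.5% Tween-80, shaken at 37°C, 100 rpm. 1 mL withdrawn at intervals and replaced with fresh medium. Drug quantified by HPLC (C18, methanol:water 80:20, 254 nm). Cumulative release % calculated with sampling correction, then fitted to kinetic models.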

[1] = test system: intestinal segments (duodenum, jejunum, ileum and colon); test: In situ single-pass intestinal perfusion; type: in vivo, rats; settings: 125, 250, 500 μg/mL; taken to indicate passive diffusion
MRP2 [2] = target: MRP2 (Rattus norvegicus, UniProt Q63120); test: SPIP with MRP2 inhibitor indomethacin; type: in vivo, rats; settings: Indo 200 μmol/L; increase taken to indicate a substrate of MRP2
Sequence of MRP2 (Rattus norvegicus, UniProt Q63120) (Q63120 whole entry): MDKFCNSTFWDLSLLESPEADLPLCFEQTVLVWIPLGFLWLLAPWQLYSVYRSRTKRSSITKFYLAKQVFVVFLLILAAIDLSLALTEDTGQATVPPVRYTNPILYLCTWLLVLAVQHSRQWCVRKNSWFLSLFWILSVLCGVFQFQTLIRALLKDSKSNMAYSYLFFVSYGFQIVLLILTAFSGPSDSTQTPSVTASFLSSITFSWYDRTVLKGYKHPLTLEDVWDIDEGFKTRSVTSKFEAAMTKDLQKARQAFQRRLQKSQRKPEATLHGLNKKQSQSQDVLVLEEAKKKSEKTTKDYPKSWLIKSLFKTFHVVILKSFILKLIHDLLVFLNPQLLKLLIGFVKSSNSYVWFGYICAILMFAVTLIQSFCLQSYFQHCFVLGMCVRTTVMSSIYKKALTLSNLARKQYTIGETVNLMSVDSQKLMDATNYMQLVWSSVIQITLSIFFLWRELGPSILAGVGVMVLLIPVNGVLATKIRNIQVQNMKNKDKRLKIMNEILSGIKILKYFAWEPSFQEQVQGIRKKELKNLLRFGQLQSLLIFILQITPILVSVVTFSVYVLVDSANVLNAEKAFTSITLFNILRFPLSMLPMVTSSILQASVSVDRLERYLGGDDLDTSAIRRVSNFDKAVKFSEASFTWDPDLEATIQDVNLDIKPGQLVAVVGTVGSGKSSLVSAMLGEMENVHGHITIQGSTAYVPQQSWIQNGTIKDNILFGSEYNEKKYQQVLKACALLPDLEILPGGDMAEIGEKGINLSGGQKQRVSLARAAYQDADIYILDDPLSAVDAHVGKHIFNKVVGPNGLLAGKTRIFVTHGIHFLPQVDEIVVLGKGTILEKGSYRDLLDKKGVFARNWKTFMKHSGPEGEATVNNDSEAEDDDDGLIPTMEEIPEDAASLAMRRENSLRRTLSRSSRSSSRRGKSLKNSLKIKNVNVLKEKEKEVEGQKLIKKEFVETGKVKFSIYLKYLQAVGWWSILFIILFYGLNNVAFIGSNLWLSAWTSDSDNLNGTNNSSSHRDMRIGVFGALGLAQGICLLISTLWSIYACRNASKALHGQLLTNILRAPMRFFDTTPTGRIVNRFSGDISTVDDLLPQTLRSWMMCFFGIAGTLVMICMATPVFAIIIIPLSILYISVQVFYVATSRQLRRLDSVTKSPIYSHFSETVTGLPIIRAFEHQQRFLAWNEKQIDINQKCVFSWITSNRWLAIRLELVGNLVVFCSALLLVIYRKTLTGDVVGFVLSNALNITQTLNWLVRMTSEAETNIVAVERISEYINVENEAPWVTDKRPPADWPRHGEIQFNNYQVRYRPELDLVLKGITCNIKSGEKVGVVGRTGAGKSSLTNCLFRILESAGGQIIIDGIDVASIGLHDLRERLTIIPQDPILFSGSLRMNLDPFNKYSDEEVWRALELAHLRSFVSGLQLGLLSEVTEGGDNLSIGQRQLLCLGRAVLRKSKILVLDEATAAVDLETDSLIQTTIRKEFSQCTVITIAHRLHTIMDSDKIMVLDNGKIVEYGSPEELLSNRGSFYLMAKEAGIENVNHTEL

BCRP [3] = target: T1, BCRP (Rattus norvegicus, UniProt Q80W57); test: SPIP with BCRP inhibitor reserpine; type: in vivo, rats; settings: Res 50 μmol/L; increase taken to indicate a substrate of BCRP
T1 sequence (Q80W57 1-657): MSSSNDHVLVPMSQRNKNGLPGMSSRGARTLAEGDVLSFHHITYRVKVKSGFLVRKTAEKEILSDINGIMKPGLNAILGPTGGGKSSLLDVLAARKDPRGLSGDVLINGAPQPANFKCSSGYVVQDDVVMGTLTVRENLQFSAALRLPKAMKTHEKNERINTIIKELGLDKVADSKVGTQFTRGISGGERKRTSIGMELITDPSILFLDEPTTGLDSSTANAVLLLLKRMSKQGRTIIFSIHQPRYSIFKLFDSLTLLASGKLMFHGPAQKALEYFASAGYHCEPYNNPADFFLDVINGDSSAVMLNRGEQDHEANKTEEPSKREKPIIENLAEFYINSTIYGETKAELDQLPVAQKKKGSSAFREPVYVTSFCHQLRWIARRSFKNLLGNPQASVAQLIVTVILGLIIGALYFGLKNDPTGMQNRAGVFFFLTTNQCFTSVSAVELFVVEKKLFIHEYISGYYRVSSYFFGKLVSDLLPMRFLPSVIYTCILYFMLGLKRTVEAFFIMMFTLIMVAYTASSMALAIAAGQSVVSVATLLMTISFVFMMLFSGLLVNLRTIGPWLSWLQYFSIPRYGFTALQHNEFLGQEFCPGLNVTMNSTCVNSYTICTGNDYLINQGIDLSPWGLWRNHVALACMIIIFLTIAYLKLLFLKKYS

Caco-2 cells = test: Caco-2 cell viability, MTT assay; type: cell-based, human
In short: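 Caco-2 cells seeded at 10,000/well in 96-well plates and grown 24 h at 37°C, 5% CO2. Exposed to increasing concentrations of free or liposomal test compound for 4 h, with α-MEM as negative control. Then 0.5% MTT added for 4 h at 37°C, formazan dissolved in DMSO, A490 read. Viability expressed as percent of control.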

[4] = Transport study in Caco-2 cell monolayer; type: in vitro ADME; settings: human, Caco-2, pH 7.4
In short: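 Caco-2 cells grown in α-MEM with 20% FBS, 1% NEAA, 4 mM glutamine and pen/strep. Seeded on transwells and cultured 21 days; monolayers with TEER >300 Ω·cm2 used. In pH 7.4 HBSS, free or liposomal test compound (2.5, 5, 10 μg/mL) added apically (A→B) or basolaterally (B→A). Receiver sampled at 30–180 min with replacement. Triplicate runs; Papp from ΔQ/Δt, area and C0; efflux ratio derived.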

P-gp [5] = target: P-gp (Homo sapiens, UniProt P08183); test: Caco-2 transport with P-gp inhibitor Ver; type: in vitro ADME; settings: Ver 100 μmol/L; increase taken to indicate a substrate of P-gp
Sequence of P-gp (Homo sapiens, UniProt P08183) (P08183 whole entry): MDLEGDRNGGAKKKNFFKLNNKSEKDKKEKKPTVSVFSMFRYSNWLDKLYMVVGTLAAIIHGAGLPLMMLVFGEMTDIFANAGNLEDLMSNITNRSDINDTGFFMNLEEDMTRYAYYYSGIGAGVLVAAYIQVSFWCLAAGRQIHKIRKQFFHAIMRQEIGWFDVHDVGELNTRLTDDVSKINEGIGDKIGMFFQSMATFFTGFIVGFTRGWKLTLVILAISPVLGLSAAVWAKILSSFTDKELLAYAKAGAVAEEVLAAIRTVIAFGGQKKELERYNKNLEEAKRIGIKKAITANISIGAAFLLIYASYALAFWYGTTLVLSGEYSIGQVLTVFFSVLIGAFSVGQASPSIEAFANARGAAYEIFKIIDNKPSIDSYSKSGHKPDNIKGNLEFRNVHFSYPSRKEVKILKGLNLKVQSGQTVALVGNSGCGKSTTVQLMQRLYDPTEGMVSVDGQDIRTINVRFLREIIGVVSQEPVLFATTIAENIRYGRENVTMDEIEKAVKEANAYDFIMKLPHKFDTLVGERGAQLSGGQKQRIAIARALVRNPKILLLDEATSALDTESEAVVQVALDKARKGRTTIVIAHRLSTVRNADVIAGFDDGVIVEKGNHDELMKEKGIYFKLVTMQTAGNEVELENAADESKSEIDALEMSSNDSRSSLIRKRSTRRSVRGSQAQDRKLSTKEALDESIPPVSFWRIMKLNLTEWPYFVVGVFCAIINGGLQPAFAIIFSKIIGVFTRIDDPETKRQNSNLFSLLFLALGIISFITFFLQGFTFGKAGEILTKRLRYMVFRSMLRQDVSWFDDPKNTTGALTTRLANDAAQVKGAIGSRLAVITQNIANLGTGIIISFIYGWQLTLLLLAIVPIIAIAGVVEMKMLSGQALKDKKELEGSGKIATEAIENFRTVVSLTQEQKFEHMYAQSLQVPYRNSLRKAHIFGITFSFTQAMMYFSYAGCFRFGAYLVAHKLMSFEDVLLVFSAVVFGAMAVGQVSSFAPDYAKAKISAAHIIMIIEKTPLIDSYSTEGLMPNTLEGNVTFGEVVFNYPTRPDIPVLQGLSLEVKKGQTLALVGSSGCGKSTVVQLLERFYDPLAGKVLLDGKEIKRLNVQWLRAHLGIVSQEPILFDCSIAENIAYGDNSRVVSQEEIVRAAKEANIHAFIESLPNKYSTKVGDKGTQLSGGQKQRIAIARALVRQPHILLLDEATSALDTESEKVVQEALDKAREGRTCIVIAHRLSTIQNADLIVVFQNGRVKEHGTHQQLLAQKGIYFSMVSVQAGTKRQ
In short: (§1)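 Bidirectional transport across 21-day Caco-2 monolayers (TEER >300 Ω·cm2) in pH 7.4 HBSS. Free or liposomal test compound at 2.5, 5, 10 μg/mL, with efflux inhibitor added: verapamil 100 μmol/L (P-gp), indomethacin 200 μmol/L (MRP2) or reserpine 50 μmol/L (BCRP). Receiver sampled at 30–180 min with replacement. Triplicate runs; Papp from ΔQ/Δt, area and C0.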

MRP2 [6] = target: MRP2 (Homo sapiens, UniProt Q92887); test: Caco-2 transport with MRP2 inhibitor Indo; type: in vitro ADME; settings: Indo 200 μmol/L; increase taken to indicate a substrate of MRP2
Sequence of MRP2 (Homo sapiens, UniProt Q92887) (Q92887 whole entry): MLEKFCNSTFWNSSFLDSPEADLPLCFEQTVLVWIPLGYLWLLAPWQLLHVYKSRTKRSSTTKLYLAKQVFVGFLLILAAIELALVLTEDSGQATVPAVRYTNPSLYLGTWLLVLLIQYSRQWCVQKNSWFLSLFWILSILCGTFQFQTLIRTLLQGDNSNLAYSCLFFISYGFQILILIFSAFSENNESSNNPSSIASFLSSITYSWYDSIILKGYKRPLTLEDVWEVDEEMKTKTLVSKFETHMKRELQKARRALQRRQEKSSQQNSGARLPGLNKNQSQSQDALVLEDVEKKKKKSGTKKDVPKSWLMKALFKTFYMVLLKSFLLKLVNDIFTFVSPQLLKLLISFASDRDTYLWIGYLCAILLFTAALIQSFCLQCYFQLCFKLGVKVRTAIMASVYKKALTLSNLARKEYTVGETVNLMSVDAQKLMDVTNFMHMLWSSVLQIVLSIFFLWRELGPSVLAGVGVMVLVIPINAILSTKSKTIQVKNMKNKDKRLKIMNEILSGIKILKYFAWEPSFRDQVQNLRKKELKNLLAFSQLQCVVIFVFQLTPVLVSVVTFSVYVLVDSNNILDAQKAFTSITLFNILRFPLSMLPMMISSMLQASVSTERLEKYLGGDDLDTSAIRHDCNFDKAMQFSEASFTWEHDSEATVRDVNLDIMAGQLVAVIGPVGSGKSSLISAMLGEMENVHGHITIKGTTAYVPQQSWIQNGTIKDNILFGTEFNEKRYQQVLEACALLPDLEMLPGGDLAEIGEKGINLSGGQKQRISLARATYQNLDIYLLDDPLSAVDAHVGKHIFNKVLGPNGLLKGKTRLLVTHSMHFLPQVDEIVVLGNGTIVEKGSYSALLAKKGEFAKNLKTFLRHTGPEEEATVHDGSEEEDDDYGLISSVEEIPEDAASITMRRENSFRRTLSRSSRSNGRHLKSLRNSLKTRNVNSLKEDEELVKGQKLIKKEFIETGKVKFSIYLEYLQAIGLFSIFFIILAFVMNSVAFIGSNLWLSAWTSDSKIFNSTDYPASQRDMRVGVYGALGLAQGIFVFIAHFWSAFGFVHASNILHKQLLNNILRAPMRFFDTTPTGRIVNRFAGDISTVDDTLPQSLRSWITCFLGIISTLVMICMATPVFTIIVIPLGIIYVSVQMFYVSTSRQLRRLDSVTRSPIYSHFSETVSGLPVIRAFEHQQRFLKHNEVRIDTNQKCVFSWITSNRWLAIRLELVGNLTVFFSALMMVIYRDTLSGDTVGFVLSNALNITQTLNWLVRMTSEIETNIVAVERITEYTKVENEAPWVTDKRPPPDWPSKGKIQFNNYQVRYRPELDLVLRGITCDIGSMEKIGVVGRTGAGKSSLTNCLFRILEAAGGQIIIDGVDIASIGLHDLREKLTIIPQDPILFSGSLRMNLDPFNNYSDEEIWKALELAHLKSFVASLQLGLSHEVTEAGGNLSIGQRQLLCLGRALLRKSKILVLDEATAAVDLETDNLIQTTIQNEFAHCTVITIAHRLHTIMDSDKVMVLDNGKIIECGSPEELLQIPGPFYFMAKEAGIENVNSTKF
In short: as §1

BCRP [7] = target: T2, BCRP (Homo sapiens, UniProt Q9UNQ0); test: Caco-2 transport with BCRP inhibitor Res; type: in vitro ADME; settings: Res 50 μmol/L; increase taken to indicate a substrate of BCRP
T2 sequence (Q9UNQ0 1-655): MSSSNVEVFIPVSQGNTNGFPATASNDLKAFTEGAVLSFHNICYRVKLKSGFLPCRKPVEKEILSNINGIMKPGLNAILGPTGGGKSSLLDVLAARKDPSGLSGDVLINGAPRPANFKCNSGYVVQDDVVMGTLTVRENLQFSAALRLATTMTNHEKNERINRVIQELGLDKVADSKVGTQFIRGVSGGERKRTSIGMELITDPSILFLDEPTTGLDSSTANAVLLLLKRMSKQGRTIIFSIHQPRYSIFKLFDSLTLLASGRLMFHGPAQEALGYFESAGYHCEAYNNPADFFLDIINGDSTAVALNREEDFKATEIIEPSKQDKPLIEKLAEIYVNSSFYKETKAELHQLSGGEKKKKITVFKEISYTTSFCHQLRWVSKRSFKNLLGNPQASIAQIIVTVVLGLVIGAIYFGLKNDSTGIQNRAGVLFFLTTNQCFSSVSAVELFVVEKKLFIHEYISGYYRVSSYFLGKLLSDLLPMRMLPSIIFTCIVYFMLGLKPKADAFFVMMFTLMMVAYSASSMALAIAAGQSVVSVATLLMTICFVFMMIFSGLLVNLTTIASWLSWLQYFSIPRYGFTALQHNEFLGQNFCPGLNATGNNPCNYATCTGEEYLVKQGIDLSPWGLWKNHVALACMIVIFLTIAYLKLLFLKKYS
In short: as §1

[8] = RAW264.7 cell viability, MTT assay; type: cell-based; settings: mouse, RAW 264.7 macrophages
In short: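 Log-phase RAW264.7 macrophages seeded at 10,000/well in 96-well plates and grown 24 h. Treated for 24 h with graded concentrations of free or liposomal test compound, 6 replicate wells per group. Then 0.5% MTT added for 4 h, formazan dissolved in DMSO, absorbance read at 490 nm.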

[9] = test system: RAW264.7 macrophages stimulated by LPS; test: NO release and ELISA of TNF-α, IL-6 and IL-10 in LPS-stimulated RAW264.7; type: cell-based, mouse; settings: LPS 1 µg/mL, paeonol 5 μg/mL, Pae-Lips 2.5, 5, 10 μg/mL
In short: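 RAW264.7 cells (DMEM, 20% FBS, 37°C, 5% CO2) seeded at 15,000/well and grown 24 h. Pretreated 2 h with free test compound (5 μg/mL final) or liposomes (2.5, 5, 10 μg/mL final). Then stimulated with LPS 1 µg/mL final (unstimulated control kept) for 20 h. Supernatant NO measured by kit; IL-6, TNF-α and IL-10 by ELISA.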

P-gp [10] = test: SPIP with P-gp inhibitor verapamil; settings: Ver 100 μmol/L; increase taken to indicate a substrate of P-gp
UC induced by DSS = test: DSS colitis: histological examination of colon; type: in vivo, Balb/c mice; settings: SASP 500 mg/kg; Pae-Lips-H 400 mg/kg
In short: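 Male Balb/c mice (10 weeks, n = 6/group) given 3% (w/v) DSS in drinking water for 7 days. Dosed by gavage twice daily, suspended in 0.5% CMC-Na. Distal colon (~2 cm) fixed in 10% formaldehyde and HE-stained. Scored for mucosal inflammation severity, lesion extent and crypt damage.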

COc1ccc(C(C)=O)c(O)c1 [Paeonol, 2’-hydroxy-4’-methoxyacetophenone]
cumulative release percentage (P%) (In vitro drug release): 36.05 ± 2.94%
Papp values at different concentrations [1]: no significant difference
Papp in each intestinal segment after adding Indo (MRP2 [2]): significantly increased
Papp in each intestinal segment after adding Res (BCRP [3]): significantly increased
Caco-2 cell viability (Caco-2 cells; concentration exceeds 10 μg/mL): significantly reduced
survival rate of Caco-2 cells (Caco-2 cells; within 10 μg/mL, 4 hours): greater than 90%
Papp A→B at 180 min, 2.5 μg/mL [4]: 3.25 ± 0.32 ×10⁻⁶ cm/s
Papp A→B at 180 min, 5 μg/mL [4]: 3.62 ± 0.13 ×10⁻⁶ cm/s
Papp A→B at 180 min, 10 μg/mL [4]: 3.65 ± 0.52 ×10⁻⁶ cm/s
Papp B→A at 180 min, 2.5 μg/mL [4]: 4.17 ± 0.22 ×10⁻⁶ cm/s
Papp B→A at 180 min, 5 μg/mL [4]: 5.19 ± 0.3 ×10⁻⁶ cm/s
Papp B→A at 180 min, 10 μg/mL [4]: 5.32 ± 0.67 ×10⁻⁶ cm/s
Papp value (AP-BL) with Ver (P-gp [5]): significantly increased
Papp value (AP-BL) with Indo (MRP2 [6]): significantly increased
Papp value (AP-BL) with Res (BCRP [7]): significantly increased
viability at 24 h, 5 μg/mL [8]: > 80%
IL-10 level vs LPS group [9]: increased
IL-6 level vs LPS group ([9]; p < 0.05): decreased
NO level vs LPS group ([9]; p < 0.05): decreased
TNF-α level vs LPS group ([9]; p < 0.05): decreased
Papp in each intestinal segment after adding Ver (P-gp [10]): significantly increased

O=C(O)c1cc(/N=N/c2ccc(S(=O)(=O)Nc3ccccn3)cc2)ccc1O [SASP]
colon histopathology finding (UC induced by DSS): no obvious lesions
